UPR CHOP act: activators of apoptotic arm of unfolded protein response (CHOP); CHO-CHOP luciferase reporter, UPR activation, luminescence; percent of tunicamycin response over DMSO baseline; activation, % at 10 µM; 0.34% of 330,000 active;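 active means at 10 µM dose, activation of 40% or more, normalized to positive control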;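 further: 100% = tunicamycin at 10 µg/mL and 0% = DMSO alone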
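Dosing – one dose, 10 µM in 0.5% DMSO · System – CHO-CHOP cells, stable luciferase reporter of PERK-eIF2a-CHOP signalling · Input – 500 cells/well · Control set – tunicamycin 10 µg/mL final as positive, DMSO-only wells as negative · Timing – 6 h compound treatment, 37 °C · Measure – % activation vs tunicamycin · Technique – luminescence read with Steady-Glo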
CRFBP-R2 block: CRF-BP/CRF-R2 complex antagonism. HEK293 CRF-R2/CRF-BP, CRF-induced calcium fluorescence. inhibition, % at 11.8 µM. 0.59% of 350,000 active;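 active means inhibition of the ligand-induced calcium signal above about 50% at the single tested concentration, limit read from the data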
UPR XBP1 act: adaptive UPR (XBP1) activation. CHO-XBP1 luciferase reporter, IRE1-XBP1 UPR activation, luminescence; percent of tunicamycin response, DMSO as zero. activation, % at 20 µM. 0.33% of 330,000 active. AID 463104;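 active means versus positive control, 20 µM dose yields 30% or more activation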;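 further: 100% = tunicamycin at 10 µg/mL and 0% = DMSO only wells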
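Assay system: CHO-XBP1 luciferase reporter cells; Schedule: 6 h treatment, 37 °C; Detection: glow luminescence from Steady-Glo reagent; Benchmarks: high control tunicamycin 10 µg/mL final, low control DMSO vehicle only.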
Jurkat NFkB inh: lowers PMA/ionomycin-induced NF-kB signal in Jurkat cells | inhibition, % at 4 µM | PMA/ionomycin-induced NF-kB luciferase reporter, luminescence | 0.53% of 330,000 active; in the data active means inhibition above about 50%
697 NFkB inh: inhibitors of the PMA/ionomycin-induced NF-kB reporter in 697 B cells; 697 B-cell NF-kB luciferase reporter, 16 h; inhibition, % at 4 µM; 0.33% of 330,000 active; in the data active means inhibition above about 35%
XBP1 UPR conf: adaptive UPR (XBP1) activation, confirmed; activation, % at 20 µM; shares compounds with UPR XBP1 act; CHO-XBP1 IRE1-XBP1 luciferase reporter, luminescence; 63% of 1,000 active;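 active means reporter signal at least 30% of the positive control's activation in two or more of four replicate wells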;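 further: plate controls were DMSO negative control for no effect and tunicamycin 10 µg/mL positive control for full effect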
* = called active by the depositor. Hits are enriched below; roughly 1.8% of the tested compounds scored in any of these assays.

For COc1cccc(NC(=O)CSc2nc3c([nH]c4ccccc43)c(=O)n2C)c1 the results were UPR CHOP act -1.6, CRFBP-R2 block 15.9, UPR XBP1 act 34.8*, Jurkat NFkB inh -10.4, 697 NFkB inh 0.1 and XBP1 UPR conf 16.8.
Nc1cc2cccnc2cc1Cl was read as CRFBP-R2 block -21.0.
`COC(=O)c1ccc(-c2csc(NC(=O)C3=COCCO3)n2)cc1` gave UPR CHOP act 0.1, CRFBP-R2 block -14.5, UPR XBP1 act -0.2, Jurkat NFkB inh -2.2 and 697 NFkB inh -8.0.
Screening CC(C)Cn1c2c(c(=O)[nH]c1=O)C(C(F)(F)F)(C(F)(F)F)N=C(CCC1CCCCC1)N2 returned UPR CHOP act 12.2, CRFBP-R2 block -23.9, UPR XBP1 act 32.6*, Jurkat NFkB inh 5.0, 697 NFkB inh -53.0 and XBP1 UPR conf 37.8*.
COc1ccc(OCCSc2ncc(CO)n2C)cc1 was read as UPR CHOP act -0.1, CRFBP-R2 block -0.8, UPR XBP1 act -0.2, Jurkat NFkB inh -3.7 and 697 NFkB inh 4.5.
For COc1ccc(N(C(=O)Cn2nnc(-c3ccccc3F)n2)C(C(=O)NCC2CCCO2)c2ccc(Cl)cc2)cc1 (centres undefined) the results were UPR CHOP act 4.5, CRFBP-R2 block 14.6, UPR XBP1 act 41.5*, Jurkat NFkB inh -4.1, 697 NFkB inh 8.1 and XBP1 UPR conf 3.1.
For O=C(CCN1C(=O)NC2(CCCC2)C1=O)Nc1ccc(Sc2ccc(Br)cc2)cc1 the results were CRFBP-R2 block -5.9.
For O=C(Nc1cc(S(=O)(=O)N2CCOCC2)ccc1Cl)c1cc([N+](=O)[O-])ccc1Cl the results were UPR CHOP act 1.1, CRFBP-R2 block 9.9, UPR XBP1 act 69.0*, Jurkat NFkB inh 3.2, 697 NFkB inh 9.5 and XBP1 UPR conf 24.1.
`Cc1c(Cl)cccc1Nc1nc(NCCO)c2ccccc2n1` gave UPR CHOP act 9.0, CRFBP-R2 block -2.0, UPR XBP1 act 74.9*, Jurkat NFkB inh -5.7, 697 NFkB inh 0.9 and XBP1 UPR conf 58.2*.
For Cc1cc(C)cc(NC(=O)Cn2c(=O)oc3cc(S(=O)(=O)N4CCC(C)CC4)ccc32)c1 the results were UPR CHOP act 0.0, CRFBP-R2 block 13.0, UPR XBP1 act 32.3*, Jurkat NFkB inh -2.1, 697 NFkB inh -2.9 and XBP1 UPR conf 0.6.
For CCN1CCN(c2nc3c(C)cccn3c(=O)c2C=C(C#N)C#N)CC1 the results were UPR CHOP act -1.7, CRFBP-R2 block 4.4, UPR XBP1 act -8.8, Jurkat NFkB inh 0.1 and 697 NFkB inh -13.0.
COc1ccc(-n2ncc3c(NCc4cccnc4)ncnc32)cc1 was read as UPR CHOP act 4.0, CRFBP-R2 block -8.1, UPR XBP1 act 1.4, Jurkat NFkB inh -62.4 and 697 NFkB inh -121.5.
Screening COc1ccc(CNC(=O)CNC(=O)c2cccs2)c(OC)c1 returned UPR CHOP act 1.5, CRFBP-R2 block 9.3, UPR XBP1 act -0.6, Jurkat NFkB inh -3.5 and 697 NFkB inh 10.1.
For CN(C)c1cccc(C(=O)NNC(=O)CSc2ccccc2)c1 the results were UPR CHOP act 0.5, CRFBP-R2 block 0.7, UPR XBP1 act -4.6, Jurkat NFkB inh -11.9 and 697 NFkB inh -12.2.
O=c1[nH]c(=O)n(Cc2ccco2)c2c1C(C(F)(F)F)(C(F)(F)F)N=C(CCC1CCCCC1)N2 was read as UPR CHOP act 10.2, CRFBP-R2 block -33.3, UPR XBP1 act 42.8*, Jurkat NFkB inh 22.8, 697 NFkB inh 4.2 and XBP1 UPR conf 5.5.
For CN1Cc2c(N3CCOCC3)nc3sc(C(=O)c4ccc(Br)cc4)c(N)c3c2CC1(C)C the results were UPR CHOP act 7.5, CRFBP-R2 block -18.6, UPR XBP1 act 38.1*, Jurkat NFkB inh 28.2, 697 NFkB inh 18.6 and XBP1 UPR conf 63.5*.
For COc1cc(C(=O)NC(C)c2ccc3ccccc3c2)cc(Cl)c1O (centres undefined) the results were UPR CHOP act 6.2, CRFBP-R2 block 1.7, UPR XBP1 act -7.8, Jurkat NFkB inh 8.0 and 697 NFkB inh 26.1.
`N#Cc1cc2c(nc1SCC(=O)Nc1sc3c(c1C#N)CCC3)CCCC2` gave UPR CHOP act 7.5, CRFBP-R2 block 16.2, UPR XBP1 act 51.4*, Jurkat NFkB inh -1.7, 697 NFkB inh 4.9 and XBP1 UPR conf 29.7*.
For Cn1c(/C=C/c2ccc(Cl)cc2Cl)c([N+](=O)[O-])c(=O)n(C)c1=O the results were UPR CHOP act 25.7, CRFBP-R2 block -40.0, UPR XBP1 act 38.3*, Jurkat NFkB inh 8.4, 697 NFkB inh -12.8 and XBP1 UPR conf 39.0*.
`Cc1cc(C)c2c(c1)SC1=NC(c3ccccc3)(C(F)(F)F)NC(=O)N12` (centres undefined) gave UPR CHOP act 38.0, CRFBP-R2 block -4.9, UPR XBP1 act 46.3*, Jurkat NFkB inh -18.6, 697 NFkB inh -35.1 and XBP1 UPR conf 21.8.
For COc1ccc(C(CCNCc2ccc(F)cc2)c2ccc(F)cc2)cc1 (centres undefined) the results were UPR CHOP act 3.6, CRFBP-R2 block -92.6, UPR XBP1 act 48.0*, Jurkat NFkB inh -0.4, 697 NFkB inh 7.4 and XBP1 UPR conf 64.7*.
O=C(NCCNc1ccc(Cl)cc1[N+](=O)[O-])c1ccccc1F was read as UPR CHOP act 5.3, CRFBP-R2 block 3.0, UPR XBP1 act -0.5, Jurkat NFkB inh -12.4 and 697 NFkB inh -20.4.
Cc1occc1C(=O)NNC(=O)c1ccc(S(=O)(=O)N(C)C)cc1 was read as UPR CHOP act 1.1, CRFBP-R2 block 2.6, UPR XBP1 act -1.0, Jurkat NFkB inh -10.0 and 697 NFkB inh 8.5.
O=C(c1ccc(Cl)cc1)C1CCN(C(=S)Nc2ccccc2)CC1 was read as CRFBP-R2 block 2.7.
Screening Cn1nc(C(F)(F)F)c(/C=N/OC(=O)c2ccccc2Cl)c1SCc1ccccc1Cl returned UPR CHOP act 26.0, CRFBP-R2 block -2.1, UPR XBP1 act 89.4*, Jurkat NFkB inh 1.9, 697 NFkB inh -0.8 and XBP1 UPR conf 97.8*.
`COc1ccc(N(CC(=O)Nc2c(C)n(C)n(-c3ccccc3)c2=O)S(=O)(=O)c2ccccc2)cc1OC` gave UPR CHOP act 1.0, CRFBP-R2 block -5.5, UPR XBP1 act 89.8*, Jurkat NFkB inh -4.2, 697 NFkB inh 8.9 and XBP1 UPR conf 0.7.
